Assay results: ChEMBL document CHEMBL1137278, “Aza-stilbenes as potent and selective c-RAF inhibitors” (Bioorg Med Chem Lett, 2006)
pIC50: −log10 of the molar value. Activity calls are given as the source filed them. The rule behind the calls is not given here.

Experiments:
[1] = Inhibition of c-RAF1/MEK1/ERK2 signalling pathway by SPA
Summary of the method: (§1)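 Incubated 120 min at room temperature, stopped with EDTA/streptavidin SPA beads, counted by scintillation. 11-point 3-fold dilutions (0.0001–10 µM), normalized to DMSO and EDTA controls; IC50 fitted.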

[2] = biological target: RAF proto-oncogene serine/threonine-protein kinase (Homo sapiens, UniProt P04049); assay: Inhibition of c-RAF; summary of the method: as §1
Chain of RAF proto-oncogene serine/threonine-protein kinase (P04049 whole entry): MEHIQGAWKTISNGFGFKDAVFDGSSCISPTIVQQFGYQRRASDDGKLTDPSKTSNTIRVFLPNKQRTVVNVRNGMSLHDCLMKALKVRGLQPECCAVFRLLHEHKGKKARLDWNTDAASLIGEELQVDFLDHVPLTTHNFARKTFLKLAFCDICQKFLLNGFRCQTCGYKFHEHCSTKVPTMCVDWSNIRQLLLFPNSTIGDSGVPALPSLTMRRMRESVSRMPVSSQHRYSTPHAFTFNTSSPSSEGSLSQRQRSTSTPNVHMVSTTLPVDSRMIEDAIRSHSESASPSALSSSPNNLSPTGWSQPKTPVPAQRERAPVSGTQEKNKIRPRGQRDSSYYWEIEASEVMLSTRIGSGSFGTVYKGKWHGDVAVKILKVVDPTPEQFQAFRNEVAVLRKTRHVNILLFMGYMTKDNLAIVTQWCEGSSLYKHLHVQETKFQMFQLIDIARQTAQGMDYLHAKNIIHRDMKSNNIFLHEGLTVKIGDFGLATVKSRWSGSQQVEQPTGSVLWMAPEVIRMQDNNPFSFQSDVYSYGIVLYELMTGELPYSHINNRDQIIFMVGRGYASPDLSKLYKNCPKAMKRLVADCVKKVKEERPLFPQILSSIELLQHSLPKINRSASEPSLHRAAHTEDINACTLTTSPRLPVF

[3] = biological target: Mitogen-activated protein kinase 10 (Homo sapiens) (UniProt P53779); assay: Inhibition of JNK3
Chain of Mitogen-activated protein kinase 10 (Homo sapiens) (P53779 whole entry): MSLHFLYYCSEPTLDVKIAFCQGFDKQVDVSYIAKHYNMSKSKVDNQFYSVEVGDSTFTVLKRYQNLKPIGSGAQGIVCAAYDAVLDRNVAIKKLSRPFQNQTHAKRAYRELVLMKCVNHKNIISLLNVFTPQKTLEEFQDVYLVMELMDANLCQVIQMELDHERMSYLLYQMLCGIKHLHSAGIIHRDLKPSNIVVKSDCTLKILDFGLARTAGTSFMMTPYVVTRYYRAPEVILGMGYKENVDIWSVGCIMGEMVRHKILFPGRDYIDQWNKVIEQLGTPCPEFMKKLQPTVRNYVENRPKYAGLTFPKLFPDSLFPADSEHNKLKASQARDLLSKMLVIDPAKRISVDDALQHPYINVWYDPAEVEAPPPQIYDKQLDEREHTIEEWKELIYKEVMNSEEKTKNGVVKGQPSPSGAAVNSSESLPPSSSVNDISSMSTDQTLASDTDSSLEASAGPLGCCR

[4] = biological target: MAP kinase p38 (Homo sapiens) (UniProt O15264+Q15759+Q16539+P53778); assay: Inhibition of p38; assay type: protein assay
[5] = biological target: Tyrosine-protein kinase Fyn (Mus musculus) (UniProt P39688); assay: Inhibition of mouse FYN at 10 uM
Chain of Tyrosine-protein kinase Fyn (Mus musculus) (P39688 whole entry): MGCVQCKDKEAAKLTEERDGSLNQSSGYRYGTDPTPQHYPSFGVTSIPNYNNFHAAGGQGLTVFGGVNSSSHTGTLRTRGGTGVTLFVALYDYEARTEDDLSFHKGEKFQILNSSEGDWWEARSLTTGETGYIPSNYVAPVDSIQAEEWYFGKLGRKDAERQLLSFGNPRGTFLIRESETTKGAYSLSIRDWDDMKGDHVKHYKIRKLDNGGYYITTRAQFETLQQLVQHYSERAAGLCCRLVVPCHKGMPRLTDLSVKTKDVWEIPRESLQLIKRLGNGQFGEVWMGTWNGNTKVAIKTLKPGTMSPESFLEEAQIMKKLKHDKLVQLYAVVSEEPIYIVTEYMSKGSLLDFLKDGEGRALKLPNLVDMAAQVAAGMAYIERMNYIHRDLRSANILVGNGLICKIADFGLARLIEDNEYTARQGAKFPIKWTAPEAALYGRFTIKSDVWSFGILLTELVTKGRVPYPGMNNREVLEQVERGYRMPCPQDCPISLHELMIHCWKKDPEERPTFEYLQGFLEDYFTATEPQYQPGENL

[6] = biological target: Proto-oncogene tyrosine-protein kinase LCK (Mus musculus) (UniProt P06240); assay: Inhibition of mouse LCK at 10 uM
Chain of Proto-oncogene tyrosine-protein kinase LCK (Mus musculus) (P06240 2-509 limits assumed): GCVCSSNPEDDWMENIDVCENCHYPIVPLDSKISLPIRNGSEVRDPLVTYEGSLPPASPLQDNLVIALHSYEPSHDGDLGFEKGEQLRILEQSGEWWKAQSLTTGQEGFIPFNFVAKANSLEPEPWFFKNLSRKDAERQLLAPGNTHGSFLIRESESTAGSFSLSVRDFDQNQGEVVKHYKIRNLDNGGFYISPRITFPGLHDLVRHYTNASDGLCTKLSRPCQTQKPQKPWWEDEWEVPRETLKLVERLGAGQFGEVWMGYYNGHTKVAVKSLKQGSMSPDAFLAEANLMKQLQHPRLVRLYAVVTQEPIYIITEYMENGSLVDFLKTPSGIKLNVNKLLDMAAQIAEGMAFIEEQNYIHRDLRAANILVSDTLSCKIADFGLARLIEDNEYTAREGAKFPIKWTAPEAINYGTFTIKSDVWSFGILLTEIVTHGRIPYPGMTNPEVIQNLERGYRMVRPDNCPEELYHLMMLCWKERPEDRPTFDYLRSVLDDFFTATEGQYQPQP

[7] = biological target: Tyrosine-protein kinase Lyn (Homo sapiens) (UniProt P07948); assay: Inhibition of LYN at 10 uM
Chain of Tyrosine-protein kinase Lyn (Homo sapiens) (P07948 2-512 limits assumed): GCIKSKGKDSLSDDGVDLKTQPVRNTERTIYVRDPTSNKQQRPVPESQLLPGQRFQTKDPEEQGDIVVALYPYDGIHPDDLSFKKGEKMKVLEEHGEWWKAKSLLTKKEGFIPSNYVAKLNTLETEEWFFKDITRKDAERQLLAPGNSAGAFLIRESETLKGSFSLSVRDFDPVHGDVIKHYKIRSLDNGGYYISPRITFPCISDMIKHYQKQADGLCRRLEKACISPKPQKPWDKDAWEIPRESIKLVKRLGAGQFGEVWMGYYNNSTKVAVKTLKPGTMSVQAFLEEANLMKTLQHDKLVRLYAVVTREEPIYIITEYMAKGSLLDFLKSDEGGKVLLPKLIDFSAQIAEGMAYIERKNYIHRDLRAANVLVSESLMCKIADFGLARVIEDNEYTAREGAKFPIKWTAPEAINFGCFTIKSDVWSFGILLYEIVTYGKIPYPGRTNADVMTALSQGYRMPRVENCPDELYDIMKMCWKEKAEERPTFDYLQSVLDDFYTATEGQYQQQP

[8] = biological target: Proto-oncogene tyrosine-protein kinase Src (Homo sapiens) (UniProt P12931); assay: Inhibition of SRC kinase at 10 uM
Chain of Proto-oncogene tyrosine-protein kinase Src (Homo sapiens) (P12931 2-536 limits assumed): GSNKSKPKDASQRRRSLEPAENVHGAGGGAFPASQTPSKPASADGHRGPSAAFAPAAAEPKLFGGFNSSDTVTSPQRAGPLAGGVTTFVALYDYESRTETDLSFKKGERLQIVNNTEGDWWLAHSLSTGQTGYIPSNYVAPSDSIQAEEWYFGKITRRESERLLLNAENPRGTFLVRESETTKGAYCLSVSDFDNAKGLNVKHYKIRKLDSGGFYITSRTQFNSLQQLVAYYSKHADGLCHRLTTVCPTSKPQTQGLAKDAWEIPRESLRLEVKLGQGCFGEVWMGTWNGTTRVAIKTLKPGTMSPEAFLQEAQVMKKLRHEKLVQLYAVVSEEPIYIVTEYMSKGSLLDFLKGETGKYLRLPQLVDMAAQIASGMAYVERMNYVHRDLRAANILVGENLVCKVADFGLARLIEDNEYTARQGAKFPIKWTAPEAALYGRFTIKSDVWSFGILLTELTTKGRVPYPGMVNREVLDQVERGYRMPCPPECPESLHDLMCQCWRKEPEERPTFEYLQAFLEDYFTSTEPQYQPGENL

[9] = biological target: Tyrosine-protein kinase Fyn (Mus musculus, UniProt P39688); assay: Inhibition of mouse FYN
Chain of Tyrosine-protein kinase Fyn (P39688 whole entry): as the sequence (P39688 whole entry) above

SMILES | Log IC50 [1] | further results
Cc1cc(-c2ccsc2)cc(C)c1/C=C/c1cncc(-c2nn[nH]n2)c1 | -6 | 
CNC(=O)Oc1cc(C)c(/C=C/c2cncc(C(=O)OC)c2)c(C)c1 | -7.5 | 
Cc1cc(-c2cccs2)cc(C)c1/C=C/c1cncc(-c2nn[nH]n2)c1 | -6.5 | 
CNC(=O)Oc1cc(C)c(/C=C/c2cncc(C(=O)NC)c2)c(C)c1 [GW432441X] | -8 | 
Cc1cc(-c2cccnc2)cc(C)c1/C=C/c1cncc(-c2nn[nH]n2)c1 | -6.2 | 
Cc1cc(-c2ccccn2)cc(C)c1/C=C/c1cncc(-c2nn[nH]n2)c1 | -7 | Activity [5]: Active; Activity [6]: Active; Activity [7]: Active; Activity [8]: Active; Activity [3]: inactive; Activity [4]: inactive
CNC(=O)Oc1cc(C)c(/C=C/c2cncc(C(=O)N(C)C)c2)c(C)c1 | -5.1 | 
CNC(=O)c1cncc(/C=C/c2ccccc2C)c1 [GW445015X] | -5.5 | 
CNC(=O)Oc1cc(C)c(/C=C/c2cncc(C(N)=O)c2)c(C)c1 | -8.1 | Activity [3]: inactive; Activity [4]: inactive
CNC(=O)c1cncc(/C=C/c2c(Cl)cccc2Cl)c1 [GW445014X] | -6.6 | 
CNC(=O)Oc1cc(C)c(/C=C/c2cncc(C#N)c2)c(C)c1 | -7.4 | 
CNC(=O)Oc1cc(C)c(/C=C/c2cncc(C(=O)OC(C)(C)C)c2)c(C)c1 | -7 | 
CCc1cccc(CC)c1/C=C/c1cncc(C(=O)NC)c1 [GW450241X] | -4.6 | 
Cc1cccc(C)c1/C=C/c1cncc(C#N)c1 | -6 | 
CNC(=O)Oc1cc(C)c(/C=C/c2cncc(C(=O)O)c2)c(C)c1 | -8.2 | Activity [3]: inactive; Activity [4]: inactive
Cc1cc(-c2ccco2)cc(C)c1/C=C/c1cncc(-c2nn[nH]n2)c1 | -6.2 | 
CNC(=O)c1cncc(/C=C/c2ccccc2Cl)c1 [GW445017X] | -5.7 | 

Continued, in another order:

Log IC50 [1] | SMILES | further results
-6.4 | Cc1cc(O)cc(C)c1/C=C/c1cncc(C(=O)O)c1 | pIC50 [2]: 6.40; Activity [3]: inactive; Activity [4]: inactive
-5.4 | Cc1cc(O)cc(C)c1/C=C/c1cncc(C(=O)OC(C)(C)C)c1 [GW439255X] | 
-6.6 | CNC(=O)c1cncc(/C=C/c2c(C)cccc2C)c1 [GW445012X] | 
-6.8 | Cc1cc(O)cc(C)c1/C=C/c1cncc(C(N)=O)c1 [GW435821X] | 
-6.6 | CNC(=O)c1cncc(/C=C/c2c(C)cc(O)cc2C)c1 | 
-8.4 | Cc1cc(O)cc(C)c1/C=C/c1cncc(-c2nn[nH]n2)c1 | pIC50 [2]: 8.40; pIC50 [9]: 7.40; Activity [3]: inactive; Activity [4]: inactive
-7.9 | Cc1cccc(C)c1/C=C/c1cncc(-c2nn[nH]n2)c1 | Activity [3]: inactive; Activity [4]: inactive
-6.2 | COC(=O)c1cncc(/C=C/c2c(C)cc(O)cc2C)c1 [GW406731X] | 
-5.1 | Cc1cc(O)cc(C)c1/C=C/c1cncc(C(=O)N(C)C)c1 [GW427984X] | 
-7.1 | CNC(=O)c1cncc(/C=C/c2c(C)cccc2Cl)c1 | 
-6.1 | Cc1cc(O)cc(C)c1/C=C/c1cncc(C#N)c1 | 
